{
  "source": "ChEMBL document CHEMBL4396973",
  "about": "“Design and development of a series of borocycles as selective, covalent kallikrein 5 inhibitors” (Bioorg Med Chem Lett, 2019)",
  "key": {"[1]": {"test": "Solubility of the compound in Britton-Robinson buffer at pH 6 measured after 12 hrs", "assay_type": "physicochemical", "in_short": "(§1)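 Solubility was measured in Britton-Robinson buffers spanning pH 2 to pH 8. Readings were taken after 12 h and 24 h and reported in mg/mL.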"}, "Coagulation factor X": {"target": "Coagulation factor X (Homo sapiens, UniProt P00742)", "test": "Inhibition of recombinant human C-terminal 10-His-tagged factor Xa (L24 to K488 residues) expressed in baculovirus infected Sf21 insect cells using Mca-RPKPVE-Nval-WRK(Dnp)-NH2 as substrate incubated for 40 mins by FLINT assay"}, "[2]": {"test": "Light absorbance of the compound in methanol under UV light irradiation at 290 nm", "in_short": "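Compound dissolved in methanol. UV absorbance was examined across the range above 290 nm as a screen for light-mediated skin toxicity risk.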"}, "[3]": {"test": "Genotoxicity in Salmonella typhimurium TA1535 in presence of rat S9 fraction by mini-Ames test", "assay_type": "toxicity, subcellular", "conditions": "salmonella enterica subsp. enterica serovar typhimurium"}, "Kallikrein-7": {"target": "Kallikrein-7 (Homo sapiens, UniProt P49862)", "test": "Inhibition of recombinant human C-terminal 10-His-tagged KLK7 (Glu23 to His252 residues) expressed in mouse NS0 cells using 5-FAM-E-A-L-Y-L-V-S-G-C(5-TAMRA) as substrate incubated for 40 mins by FLINT assay"}, "[4]": {"target": "Kallikrein-5 (Homo sapiens) (UniProt Q9Y337)", "test": "Covalent reversible inhibition of human recombinant 6His-Q-FLAG-tagged KLK5 expressed in baculovirus infected Sf9 insect cells assessed as dissociation half life", "in_short": "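Jump-dilution experiment used to follow dissociation from KLK5. The apparent off-rate constant (K-off, per min) and dissociation half-life (T1/2) were derived from it.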"}, "[5]": {"test": "Genotoxicity in Salmonella typhimurium TA1537 in presence of rat S9 fraction by mini-Ames test", "assay_type": "toxicity, subcellular", "conditions": "salmonella enterica subsp. enterica serovar typhimurium"}, "[6]": {"target": "T1, Suppressor of tumorigenicity 14 protein (Homo sapiens, UniProt Q9Y5Y6)", "T1 sequence (Q9Y5Y6 whole entry)": "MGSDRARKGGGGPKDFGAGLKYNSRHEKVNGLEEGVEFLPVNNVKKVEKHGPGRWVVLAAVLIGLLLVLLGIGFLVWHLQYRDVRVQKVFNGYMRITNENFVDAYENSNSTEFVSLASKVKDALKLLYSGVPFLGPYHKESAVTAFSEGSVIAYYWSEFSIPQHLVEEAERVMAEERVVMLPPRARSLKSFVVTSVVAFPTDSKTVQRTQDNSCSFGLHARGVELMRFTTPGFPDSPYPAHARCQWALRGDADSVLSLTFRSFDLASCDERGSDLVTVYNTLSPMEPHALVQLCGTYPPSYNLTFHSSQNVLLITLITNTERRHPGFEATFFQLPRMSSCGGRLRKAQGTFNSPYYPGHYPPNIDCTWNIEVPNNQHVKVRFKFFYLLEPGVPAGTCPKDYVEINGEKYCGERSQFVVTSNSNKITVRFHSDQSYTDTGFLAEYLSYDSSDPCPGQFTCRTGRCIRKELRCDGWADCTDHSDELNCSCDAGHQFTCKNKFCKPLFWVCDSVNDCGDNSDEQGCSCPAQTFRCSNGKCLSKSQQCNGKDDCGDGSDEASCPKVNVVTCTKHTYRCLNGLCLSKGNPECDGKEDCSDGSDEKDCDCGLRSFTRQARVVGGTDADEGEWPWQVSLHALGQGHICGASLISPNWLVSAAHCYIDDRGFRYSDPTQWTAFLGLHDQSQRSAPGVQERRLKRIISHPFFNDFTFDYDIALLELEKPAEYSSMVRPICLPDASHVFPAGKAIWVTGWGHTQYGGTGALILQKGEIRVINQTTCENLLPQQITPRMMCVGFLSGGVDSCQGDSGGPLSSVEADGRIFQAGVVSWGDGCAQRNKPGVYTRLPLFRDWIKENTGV", "test": "Inhibition of recombinant human N-terminal Met and 6-His-tagged matriptase (G596 to V855 residues) expressed in Escherichia coli using Boc-QAR-AMC as substrate incubated for 40 mins by FLINT assay"}, "Kallikrein-1": {"target": "Kallikrein-1 (Homo sapiens, UniProt P06870)", "test": "Inhibition of human recombinant N-terminal His-tagged and enterokinase cleavage site-fused KLK1 (19 to 262 residues) expressed in baculovirus infected Sf9 insect cells using R110 labelled GSK3162232A as substrate measured at 30 secs interval for 5 mins by FLINT assay"}, "[7]": {"test": "Half life of the compound in Britton-Robinson buffer at pH 4 to 10 at 0.05 mg/ml", "assay_type": "physicochemical"}, "[8]": {"test": "Genotoxicity in Salmonella typhimurium TA98 in presence of rat S9 fraction by mini-Ames test", "assay_type": "toxicity, subcellular", "conditions": "salmonella enterica subsp. enterica serovar typhimurium"}, "Kallikrein-14": {"target": "T2, Kallikrein-14 (Homo sapiens, UniProt Q9P0G3)", "T2 sequence (Q9P0G3 whole entry)": "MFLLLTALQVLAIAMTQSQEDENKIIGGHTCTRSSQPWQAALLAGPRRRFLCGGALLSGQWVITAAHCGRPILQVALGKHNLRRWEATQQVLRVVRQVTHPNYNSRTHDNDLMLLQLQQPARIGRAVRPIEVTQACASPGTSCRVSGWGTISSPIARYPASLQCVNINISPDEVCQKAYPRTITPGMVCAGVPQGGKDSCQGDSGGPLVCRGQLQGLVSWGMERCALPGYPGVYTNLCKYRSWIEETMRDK", "test": "Inhibition of recombinant human C-terminal 10-His-tagged KLK14 (Q19 to M248 residues) expressed in mouse NS0 cells using BOC-VPR-AMC as substrate incubated for 40 mins by FLINT assay"}, "Kallikrein-5": {"target": "T3, Kallikrein-5 (Homo sapiens, UniProt Q9Y337)", "T3 sequence (Q9Y337 whole entry)": "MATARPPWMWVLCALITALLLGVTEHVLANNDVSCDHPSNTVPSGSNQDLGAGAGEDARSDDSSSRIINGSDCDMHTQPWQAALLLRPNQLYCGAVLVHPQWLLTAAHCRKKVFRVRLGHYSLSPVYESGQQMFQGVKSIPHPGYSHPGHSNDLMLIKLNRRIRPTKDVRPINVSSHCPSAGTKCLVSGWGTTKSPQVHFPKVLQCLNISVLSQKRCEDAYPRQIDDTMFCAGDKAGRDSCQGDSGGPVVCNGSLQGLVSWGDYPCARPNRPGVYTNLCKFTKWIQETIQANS", "test": "Inhibition of human recombinant 6His-Q-FLAG-tagged KLK5 expressed in baculovirus infected Sf9 insect cells using (Tos-Gly-Pro-Arg)2[R110].2TFA as substrate measured at 30 secs interval for 5 mins using 1 x 10'10M enzyme by FLINT assay"}, "[9]": {"test": "Genotoxicity in Salmonella typhimurium TA1537 in absence of rat S9 fraction by mini-Ames test", "assay_type": "toxicity", "conditions": "salmonella enterica subsp. enterica serovar typhimurium"}, "[10]": {"test": "Solubility of the compound in Britton-Robinson buffer at pH 4 measured after 24 hrs", "assay_type": "physicochemical", "in_short": "as §1"}, "[11]": {"test": "Genotoxicity in Salmonella typhimurium TA100 in absence of rat S9 fraction by mini-Ames test", "assay_type": "toxicity", "conditions": "salmonella enterica subsp. enterica serovar typhimurium"}},
  "note": "Active and inactive are the calls of the source. No cut-off for these calls is given here.",
  "data": [
    {"smiles": "Cl.N=C(N)c1ccc([C@H]2Cc3ccc(C(F)(F)F)cc3B(O)O2)cc1OCc1cccnc1", "values": [
      {"measurement": "solubility at 12 h", "setting": "[1]", "result": 3200, "unit": "µg/mL"},
      {"measurement": "IC50", "setting": "Coagulation factor X", "result": 398, "unit": "nM"},
      {"measurement": "Activity", "setting": "[2]", "result": "inactive"},
      {"measurement": "Activity", "setting": "[3]", "result": "Non-Toxic"},
      {"measurement": "IC50", "setting": "Kallikrein-7", "result": 79.4, "unit": "µM"},
      {"measurement": "T1/2", "setting": "[4]", "result": 1.17, "unit": "h"},
      {"measurement": "Activity", "setting": "[5]", "result": "Non-Toxic"},
      {"measurement": "IC50", "setting": "[6]", "result": 1260, "unit": "nM"},
      {"measurement": "IC50", "setting": "Kallikrein-1", "result": 251, "unit": "nM"},
      {"measurement": "half-life at 0.05 mg/ml", "setting": "[7]", "result": "> 41.7", "unit": "days"},
      {"measurement": "Activity", "setting": "[8]", "result": "Non-Toxic"},
      {"measurement": "IC50", "setting": "Kallikrein-14", "result": 31.6, "unit": "nM"},
      {"measurement": "IC50", "setting": "Kallikrein-5", "result": "< 0.316", "unit": "nM"},
      {"measurement": "Activity", "setting": "[9]", "result": "Non-Toxic"},
      {"measurement": "solubility at 24 h", "setting": "[10]", "result": "> 9000", "unit": "µg/mL"},
      {"measurement": "Activity", "setting": "[11]", "result": "Non-Toxic"}
    ]}
  ]
}
